Values after ≈ are worked out from the molar mass of the structure shown.
Columns and labels:
Bacillus cereus = assay: Antibacterial activity against Bacillus cereus grown in sheep blood agar media assessed as concentration required to inhibit bacterial growth due to absence of hemolysis of erythrocytes after 18 hrs by […] broth dilution method; type: functional
Summary of the method: (§1)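 Colonies from overnight culture on 5% sheep blood agar were suspended in Mueller−Hinton broth to 0.5 McFarland (about 1.5 × 10^8 CFU/mL), then diluted 10-fold. Aqueous stocks (1 g/L) were used at once and doubly diluted 250−0.125 μg/mL in Mueller−Hinton broth with 5% defibrinated sheep blood. Final inoculum was 2 × 10^5−7 × 10^5 CFU/mL. Plates were incubated 18 h at 35 °C. MIC was taken as the lowest concentration with no growth, shown by absence of erythrocyte hemolysis. Triplicate; ampicillin control.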

Staphylococcus aureus = assay: Antibacterial activity against Staphylococcus aureus grown in sheep blood agar media assessed as concentration required to inhibit bacterial growth due to absence of hemolysis of erythrocytes after 18 hrs by […] broth dilution method; type: functional; summary of the method: as §1
Bacillus subtilis = assay: Antibacterial activity against Bacillus subtilis grown in sheep blood agar media assessed as concentration required to inhibit bacterial growth due to absence of hemolysis of erythrocytes after 18 hrs by […] broth dilution method; type: functional; summary of the method: as §1
Escherichia coli = assay: Antibacterial activity against Escherichia coli grown in sheep blood agar media assessed as concentration required to inhibit bacterial growth due to absence of hemolysis of erythrocytes after 18 hrs by […] broth dilution method; type: functional; summary of the method: as §1
[1] = system: Pectobacterium carotovorum; assay: Antibacterial activity against Erwinia carotovora grown in sheep blood agar media assessed as concentration required to inhibit bacterial growth due to absence of hemolysis of erythrocytes after 18 hrs by […] broth dilution method; type: functional; summary of the method: as §1
HeLa = assay: Cytotoxicity against human HeLa cells after 48 hrs by SRB method; type: functional, cell-based
HL-60 = assay: Cytotoxicity against human HL60 cells after 48 hrs by SRB method; type: functional, cell-based; details: HL-60, 48 h
[2] = Cytotoxicity against human […] cells after 48 hrs by SRB method; type: functional, cell-based

C=C(CO)C(=O)O[C@@H]1C2=C(C)C(=O)O[C@@]2(O)C[C@@]23O[C@@H]2CC[C@H](C)[C@@]13C
MIC (Bacillus cereus): 7.25 µg/mL (≈ 19.9 µM)
MIC (Staphylococcus aureus): 7.25 µg/mL (≈ 19.9 µM)
MIC (Bacillus subtilis): 15.5 µg/mL (≈ 42.5 µM)
MIC (Escherichia coli): 7.25 µg/mL (≈ 19.9 µM)
MIC [1]: 7.25 µg/mL (≈ 19.9 µM)

CC1=C2[C@@H](O)[C@]3(C)[C@@H](C)CC[C@H]4O[C@]43C[C@@]2(O)OC1=O
MIC (Bacillus cereus): 62.5 µg/mL (≈ 223 µM)
MIC (Staphylococcus aureus): 125 µg/mL (≈ 446 µM)
MIC (Bacillus subtilis): 125 µg/mL (≈ 446 µM)
MIC (Escherichia coli): 125 µg/mL (≈ 446 µM)
MIC [1]: 125 µg/mL (≈ 446 µM)

CC(=O)[C@@]12O[C@@H]1[C@@]1(C)C(=CC2=O)[C@H](O)CC[C@@H]1C
IC50 (HeLa): 13 µM
MIC (Bacillus cereus): > 250 µg/mL
MIC (Staphylococcus aureus): > 250 µg/mL
MIC (Bacillus subtilis): > 250 µg/mL
MIC (Escherichia coli): 31.2 µg/mL (≈ 125 µM)
MIC [1]: 62.5 µg/mL (≈ 250 µM)
IC50 (HL-60): 13 µM
IC50 [2]: 13 µM

CC(=O)C1=C[C@@]2(C)C(=CC1=O)[C@H](O)CC[C@@H]2C
MIC (Bacillus cereus): > 250 µg/mL
MIC (Staphylococcus aureus): > 250 µg/mL
MIC (Bacillus subtilis): > 250 µg/mL
MIC (Escherichia coli): 31.2 µg/mL (≈ 133 µM)
MIC [1]: > 250 µg/mL

C/C=C(/CO)C(=O)O[C@@H]1C2=C(C)C(=O)O[C@]2(OC)C[C@@]23O[C@@H]2CC[C@H](C)[C@@]13C
IC50 (HeLa): 13 µM
MIC (Bacillus cereus): 62.5 µg/mL (≈ 159 µM)
MIC (Staphylococcus aureus): 125 µg/mL (≈ 319 µM)
MIC (Bacillus subtilis): 125 µg/mL (≈ 319 µM)
MIC (Escherichia coli): 62.5 µg/mL (≈ 159 µM)
MIC [1]: 125 µg/mL (≈ 319 µM)
IC50 (HL-60): 13 µM
IC50 [2]: 13 µM

C/C=C(/CO)C(=O)O[C@@H]1C2=C(C)C(=O)O[C@@]2(O)C[C@@]23O[C@@H]2CC[C@H](C)[C@@]13C
MIC (Bacillus cereus): 15.5 µg/mL (≈ 41 µM)
MIC (Staphylococcus aureus): 7.25 µg/mL (≈ 19.2 µM)
MIC (Bacillus subtilis): 7.25 µg/mL (≈ 19.2 µM)
MIC (Escherichia coli): 7.25 µg/mL (≈ 19.2 µM)
MIC [1]: 7.25 µg/mL (≈ 19.2 µM)

CC1(C)S[C@@H]2[C@H](NC(=O)[C@H](N)c3ccccc3)C(=O)N2[C@H]1C(=O)O [AMPICILLIN]
MIC (Bacillus cereus): 25 µg/mL (≈ 71.5 µM)
MIC (Staphylococcus aureus): 25 µg/mL (≈ 71.5 µM)
MIC (Bacillus subtilis): 12.5 µg/mL (≈ 35.8 µM)
MIC (Escherichia coli): 100 µg/mL (≈ 286 µM)
MIC [1]: 100 µg/mL (≈ 286 µM)

CO[C@@]12[C@H](COC(N)=O)C3=C(C(=O)C(C)=C(N)C3=O)N1C[C@@H]1N[C@@H]12 [MITOMYCIN]
IC50 (HeLa): 3 µM
IC50 (HL-60): 3 µM
IC50 [2]: 3 µM
